The record followed here is ChEMBL document CHEMBL4680184, “Simple amphiphilic α-hydrazido acids: Rational design, synthesis, and in vitro bioactivity profile of a novel class of potential antimicrobial compounds” (Eur J Med Chem, 2020).

The subject of one series is Enterococcus faecalis. Kind of series: Antibacterial activity against Enterococcus faecalis ATCC 29212 assessed as inhibition of visible growth after 24 hrs by broth microdilution method. The series is classed as functional. The method in brief:
(§1)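 Compounds dissolved in sterile water at the highest achievable concentration, then serially diluted in Mueller-Hinton II broth per CLSI broth microdilution. Strains grown 6 h in BHI, diluted in MHII to 1 × 10^6 cfu/mL final. Aerobic incubation 37 °C, 24 h; tetracycline internal control; bacteria-only growth controls. MIC = lowest concentration with no visible growth; triplicate.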

The subject of a further series is Staphylococcus aureus. Description: Antibacterial activity against Staphylococcus aureus ATCC 29213 assessed as inhibition of visible growth after 24 hrs by broth microdilution method. The class given is functional. The method, boiled down: as §1
For orientation: In broth dilution the organism is exposed to a series of concentrations in liquid medium.

The next series concerns Escherichia coli. Description: Antibacterial activity against Escherichia coli ATCC 25922 assessed as inhibition of visible growth after 24 hrs by broth microdilution method. The series is classed as functional. The method in brief:
as §1

The nature of series [1]: Hemolytic activity against human erythrocytes measured after 1 hr by microplate reader based spectrophotometric analysis. The class given is ADME, cell-based, Erythrocyte. The method, boiled down:
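Heparinized fresh human blood washed three times in PBS pH 7.4 (1000 g, 10 min), resuspended ~20 vol %. Equal volume with 1:2 serial dilutions of compound in PBS, 1 h at 37 °C; PBS and 0.2 vol % Triton X-100 controls. Supernatant diluted 1:60, A350 read. HC50 from three- or four-parameter Hill fit; mean of three replicates.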

Series [2] can be described thus: Retention time of the compound by RP-HPLC analysis. The class given is physicochemical. The method in brief: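 RP-HPLC on C18 column (5 µm, 200 × 4.6 mm), 0.5 mL/min; hydrochlorides at 0.5–1 mg/mL in water:2-propanol 70:30, gradient to 10:90 over 40 min, then 20 min at 10:90. Adjusted retention time = instrumental retention time minus hold-up time.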
In a further series the test system is Pseudomonas aeruginosa. Kind of series: Antibacterial activity against Pseudomonas aeruginosa ATCC 27853 assessed as inhibition of visible growth after 24 hrs by broth microdilution method. The class given is functional. The method in brief: as §1
A further series has as its system Enterococcus faecium. Kind of series: Antibacterial activity against Enterococcus faecium 135562 (35C) assessed as inhibition of visible growth after 24 hrs by broth microdilution method. The series is classed as functional. The method in brief:
as §1

Series [3] can be described thus: Therapeutic index, ratio of HC50 for human erythrocytes to MIC for Escherichia coli ATCC 25922. The series is classed as toxicity. As to conditions: read-out: TI.
Series [4] in a line: Therapeutic index, ratio of HC50 for human erythrocytes to MIC for Staphylococcus aureus ATCC 29213. The conditions noted are these: read-out: TI. The series is classed as toxicity.

In brackets after ≈: the same amount, converted by molar mass.

For orientation: MIC means the least concentration at which growth counts as inhibited. Usually HC50 stands for the concentration that lyses half of the red blood cells. Take `CCCCCCCCCCCCCCCCCCNC(=O)CN(NC(=O)CCCCCCC)C(=O)CN.Cl`: the MIC in the series on Enterococcus faecalis, in the series on Staphylococcus aureus, in the series with Escherichia coli, in the series with Pseudomonas aeruginosa and in the series on Enterococcus faecium was above 256 µg/mL throughout. Besides, in [1], the HC50 at 1 h worked out at 267 µg/mL. Besides, the Retention_time in series [2] is 33.1 min. In addition, the selectivity ratio in [3] and in series [4] was below 1 throughout.
For the compound `CCCCCCCCCCCCCCCCCC(=O)NN(CC(=O)NCCC)C(=O)CN.Cl`, the MIC in the series with Enterococcus faecalis was determined as 32 µg/mL; in the series with Staphylococcus aureus it was 64 µg/mL; in the series on Escherichia coli it was 512 µg/mL; in the series with Pseudomonas aeruginosa it was 512 µg/mL; in the series on Enterococcus faecium it was 16 µg/mL. For the same compound, the HC50 at 1 h in series [1] was found to be 234 µg/mL. The Retention_time in series [2] came out at 26.5 min. The selectivity ratio turned out to be 0.5 in [3] and 3.7 in series [4].
In the case of `CCCCCCCCNC(=O)CN(C(=O)CN)N(C)C(=O)C(C)(C)C`, the MIC in the series on Enterococcus faecalis came to 512 µg/mL (≈ 1440 µM); with Staphylococcus aureus, 512 µg/mL (≈ 1440 µM); in the series on Escherichia coli, 256 µg/mL (≈ 718 µM); in the series with Pseudomonas aeruginosa, 512 µg/mL (≈ 1440 µM); in the series on Enterococcus faecium it was 512 µg/mL (≈ 1440 µM). The Retention_time in series [2] worked out at 11.7 min.
With `CCCCCCCCCCCCNC(=O)CN(NC(=O)OCc1ccccc1)C(=O)CN.Cl`, the MIC in the series with Enterococcus faecalis is 16 µg/mL; in the series on Staphylococcus aureus, 8 µg/mL; in the series with Escherichia coli, 32 µg/mL; with Pseudomonas aeruginosa it was 128 µg/mL; in the series on Enterococcus faecium, 8 µg/mL. This compound registered an HC50 at 1 h in [1] of 86 µg/mL. Also, the Retention_time in [2] was determined as 21.2 min. Besides, the results for the selectivity ratio in [3] and in [4] were 2.7 and 11, respectively.
`CCCCCCCCCCCCNC(=O)CN(C(=O)CN)N(C)C(=O)C(C)(C)C`: the MIC in the series with Enterococcus faecalis came to 16 µg/mL (≈ 38.8 µM); in the series with Staphylococcus aureus, 16 µg/mL (≈ 38.8 µM); in the series on Escherichia coli, 64 µg/mL (≈ 155 µM); in the series with Pseudomonas aeruginosa it was 512 µg/mL (≈ 1240 µM); in the series with Enterococcus faecium, 16 µg/mL (≈ 38.8 µM). In series [2], this compound displayed a Retention_time of 18.9 min.
Consider `CCCCCCCCCCCCNC(=O)CN(C(=O)CN)N(C)C(C)=O`, for which the minimal inhibitory concentration (MIC) in the series with Enterococcus faecalis amounted to 32 µg/mL (≈ 86.4 µM); with Staphylococcus aureus, 64 µg/mL (≈ 173 µM); with Escherichia coli it was 128 µg/mL (≈ 345 µM); in the series on Pseudomonas aeruginosa, 256 µg/mL (≈ 691 µM); with Enterococcus faecium it was 32 µg/mL (≈ 86.4 µM). The compound also showed a Retention_time in series [2] of 17.1 min.
Turning to `CCCCCCCCCCCCCCCCCC(=O)NN(CC(=O)NCCCCCCCC)C(=O)CN.Cl`, the MIC in the series on Enterococcus faecalis is 512 µg/mL; in the series with Staphylococcus aureus it was 128 µg/mL; in the series on Escherichia coli, 512 µg/mL; in the series on Pseudomonas aeruginosa, 512 µg/mL; in the series with Enterococcus faecium, 64 µg/mL. This compound gave an HC50 at 1 h in series [1] of 200 µg/mL. This compound also had a Retention_time in series [2] of 32.2 min. Moreover, the selectivity ratio in series [3] came out at 0.4; in series [4], 1.6.
On to `CCCCCCCCNC(=O)CN(C(=O)CN)N(C)C(C)=O`, for which the MIC in the series with Enterococcus faecalis turned out to be 1020 µg/mL (≈ 3260 µM); in the series with Staphylococcus aureus, 2050 µg/mL (≈ 6510 µM); with Escherichia coli it was 2050 µg/mL (≈ 6510 µM); in the series with Pseudomonas aeruginosa it was 2050 µg/mL (≈ 6510 µM); in the series on Enterococcus faecium it was 1020 µg/mL (≈ 3260 µM). This compound returned a Retention_time in series [2] of 9.1 min.
`CCCNC(=O)CN(NC(C)=O)C(=O)CN.O=C(O)C(F)(F)F`: the minimum inhibitory concentration (MIC) in the series with Enterococcus faecalis turned out to be 2050 µg/mL; in the series on Staphylococcus aureus it was 1020 µg/mL; in the series on Escherichia coli, 2050 µg/mL; with Pseudomonas aeruginosa it was 2050 µg/mL; with Enterococcus faecium it was 2050 µg/mL. The compound also registered an HC50 at 1 h in series [1] of 2700 µg/mL. In [2], this compound had a Retention_time of 0.3 min. In addition, the selectivity ratio in series [3] amounted to 1.3; in series [4], 2.6.
Regarding `CCCCCCCCCCCCCCCCCCNC(=O)CN(NC(=O)CCCCCCCCCCCCCCCCC)C(=O)CN.Cl`, the Retention_time in [2] is on record as 41.8 min.
As to `CCCCCCCCCCCCNC(=O)CN(C(=O)CN)N(C)C(=O)OCc1ccccc1`, the MIC in the series on Enterococcus faecalis amounted to 8 µg/mL (≈ 17.3 µM); in the series on Staphylococcus aureus, 8 µg/mL (≈ 17.3 µM); with Escherichia coli it was 64 µg/mL (≈ 138 µM); in the series with Pseudomonas aeruginosa, 512 µg/mL (≈ 1110 µM); in the series with Enterococcus faecium, 8 µg/mL (≈ 17.3 µM). Further, in series [2], the Retention_time turned out to be 20.7 min.
As for `CCCCCCCCNC(=O)CN(C(=O)CN)N(C)C(=O)OCc1ccccc1`, the MIC with Enterococcus faecalis is 128 µg/mL (≈ 315 µM); in the series with Staphylococcus aureus it was 128 µg/mL (≈ 315 µM); with Escherichia coli it was 128 µg/mL (≈ 315 µM); in the series with Pseudomonas aeruginosa it was 256 µg/mL (≈ 630 µM); with Enterococcus faecium, 128 µg/mL (≈ 315 µM). In addition, the Retention_time in [2] came out at 13.8 min.
